Test results reported in ChEMBL document CHEMBL3616442, “Unconventional Knoevenagel-type indoles: Synthesis and cell-based studies for the identification of pro-apoptotic agents” (Eur J Med Chem, 2015).
Activity calls are given as the source filed them. No cut-off for these calls is given here.

What was measured:
MT4 = test: Antiproliferative activity against human MT4 cells after 96 hrs by MTT assay; type: functional, cell-based; conditions: MT4, 96 h
Outline: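 Exponentially growing MT-4 cells (CD4+ human T-cells carrying integrated HTLV-1 genome), seeded at 1×10^5 cells/mL in RPMI-1640 with 10% FCS and antibiotics. Serial dilutions of compound (DMSO stock 100 mM, diluted in medium), 37 °C, 5% CO₂, 96 h. Viability read by MTT. 50% inhibition versus untreated controls by linear regression. Mean ± SD of three independent determinations.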

CCRF-CEM = test: Cytotoxicity against human CCRF-CEM cells after 96 hrs by MTT assay; type: functional, cell-based
Outline: (§1)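 ATCC cell lines, mycoplasma-free by Hoechst staining. Haematological lines in RPMI-1640, solid-tumour and normal fibroblast lines in their own media, all with 10% FCS and antibiotics, at 37 °C in 5% CO₂. Compounds added as serial dilutions from a 100 mM DMSO stock diluted in medium. Viability by MTT after 96 h at 37 °C. Mean ± SD of three independent determinations.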

WIL2-NS = test: Cytotoxicity against human WIL2-NS cells after 96 hrs by MTT assay; type: functional, cell-based; outline: as §1
CCRF-SB = test: Cytotoxicity against human CCRF-SB cells after 96 hrs by MTT assay; type: functional, cell-based; outline: as §1
MRC5 = test: Cytotoxicity against human MRC5 cells after 96 hrs by MTT assay; type: cell-based; conditions: MRC5, 96 h; outline: as §1
[1] = Cytotoxicity against human CRL7065 cells after 96 hrs by MTT assay; type: cell-based; conditions: CRL-7065, 96 h; outline: as §1
SK-MEL-28 = test: Cytotoxicity against human SK-MEL-28 cells after 96 hrs by MTT assay; type: functional, cell-based; conditions: SK-MEL-28, 96 h; outline: as §1
[2] = Cytotoxicity against human SKMES1 cells after 96 hrs by MTT assay; type: functional, cell-based; conditions: SK-MES-1, 96 h; outline: as §1
DU-145 = test: Cytotoxicity against human DU145 cells after 96 hrs by MTT assay; type: functional, cell-based; conditions: DU-145, 96 h; outline: as §1
HepG2 = test: Cytotoxicity against human HepG2 cells after 96 hrs by MTT assay; type: functional, cell-based; conditions: HepG2, 96 h; outline: as §1
MCF7 [3] = test: Cytotoxicity against human MCF7 cells after 96 hrs by MTT assay; type: functional, cell-based; conditions: MCF7, 96 h; outline: as §1
HL-60 [4] = test: Antiproliferative activity against human HL60 cells after 3 days incubation by alamar blue method; type: functional; conditions: for GI50: HL-60, 72 h
Outline: (§2)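 HL-60 and K562 grown in RPMI 1640, MCF-7 in DMEM, each with 10% FCS, penicillin G and streptomycin. Seeded at 4x10⁴ (HL-60, K562) or 2x10⁴ (MCF-7) cells per well with serial compound dilutions, incubated 3 days at 37 °C. Alamar blue added for 3 h at 37 °C in the dark, fluorescence read at ex 544/em 590 nm. IC50 versus untreated controls by linear regression.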

K562 [5] = test: Antiproliferative activity against human K562 cells after 3 days incubation by alamar blue method; type: functional; conditions: for GI50: K562, 72 h; outline: as §2
MCF7 [6] = test: Antiproliferative activity against human MCF7 cells after 3 days incubation by alamar blue method; type: functional; conditions: for GI50: MCF7, 72 h; outline: as §2
HL-60 [7] = test: Induction of apoptosis in human HL60 cells by propidium iodide staining based flow cytometric analysis; type: functional
Outline: (§3)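 After treatment, cells harvested, fixed in ice-cold 70% ethanol at 4 °C, stained 30 min at 37 °C in the dark with 100 µg/mL propidium iodide plus 10 µg/mL RNase A; 10,000 gated cells analysed at 488 nm with debris excluded; apoptosis followed over time; mean ± S.E.M. of three independent experiments run in triplicate.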

K562 [8] = test: Induction of apoptosis in human K562 cells by propidium iodide staining based flow cytometric analysis; type: functional; outline: as §3
MCF7 [9] = test: Induction of apoptosis in human MCF7 cells by propidium iodide staining based flow cytometric analysis; type: functional; outline: as §3
Tubulin (Homo sapiens) = Tubulin (Homo sapiens) (UniProt P68371+Q9H4B7+P0DPH7+P68366+Q13509+Q71U36+P04350+Q3ZCM7+P07437+P68363+Q9BQE3+Q6PEY2+Q13885+Q9BVA1+Q9BUF5); test: Induction of Tubulin depolymerization in human MCF7 cells by immunofluorescence analysis; type: cell-based
Outline: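 MCF-7 cells grown and treated on chamber slides, fixed in ice-cold 100% methanol, washed in PBS with 0.1% Triton X-100, blocked 30 min in 5% BSA, then mouse anti-tubulin for 1 h and Alexa 488 secondary for 1 h; DNA counterstained with 0.2 μg/mL propidium iodide for 2 min. Paclitaxel and PBOX-15 served as tubulin controls.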

HL-60 [10] = test: Induction of cell cycle arrest in human HL60 cells assessed as accumulation at G2/M phase after 18 hrs by propidium iodide staining based flow cytometric analysis; type: functional
Outline: (§4)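 Propidium iodide/RNase A flow cytometry of ethanol-fixed cells, 10,000 gated events at 488 nm; G2/M fraction measured after 18 h treatment (HL-60, MCF-7) or 24 h (K562); mean ± S.E.M. of three independent experiments.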

K562 [11] = test: Induction of cell cycle arrest in human K562 cells assessed as accumulation at G2/M phase after 24 hrs by propidium iodide staining based flow cytometric analysis; type: functional; outline: as §4
MCF7 [12] = test: Induction of cell cycle arrest in human MCF7 cells assessed as accumulation at G2/M phase after 18 hrs by propidium iodide staining based flow cytometric analysis; type: functional; outline: as §4
Nucleic Acid = test: Induction of DNA intercalation of plasmid pQE30 DNA at 0.01 to 1 mM by electrophoretic mobility assay; type: nucleic-acid assay; conditions: Escherichia coli
Outline: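 Compound dissolved in methanol and incubated with double-strand plasmid pQE-30 DNA for 10 min at 37 °C; gel loading buffer added and samples run on 0.7% agarose to separate closed circular and supercoiled forms.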

For N#C/C(=C\c1c(-c2ccccc2)[nH]c2ccccc12)C(=O)c1cccs1, the EC50 (MT4) was 0.4 µM, the EC50 (CCRF-CEM) was 1.2 µM and the EC50 (WIL2-NS) was 6.4 µM. The EC50 (CCRF-SB) was 0.6 µM, the EC50 (MRC5) was 20 µM and the EC50 [1] was 45 µM. For the same molecule, the EC50 (SK-MEL-28) was 28 µM, the EC50 [2] was 4 µM and the EC50 (DU-145) was 11 µM. For the same molecule, the EC50 (HepG2) was 25 µM, the EC50 (MCF7 [3]) was 29 µM and the Activity (HL-60 [4]) was “Dose-dependent effect”. For the same molecule, the GI50 (HL-60 [4]) was 2.11 µM, the Activity (K562 [5]) was “Dose-dependent effect” and the GI50 (K562 [5]) was over 10 µM. The Activity (MCF7 [6]) was “Dose-dependent effect”, the GI50 (MCF7 [6]) was over 10 µM and the Activity (HL-60 [7]) was 61.3%. The Activity (HL-60 [7]; TDE = time-dependent effect) was “tde”, the Activity (K562 [8]; TDE = time-dependent effect) was “tde” and the Activity (MCF7 [9]) was 34.1%. For the same molecule, the Activity (MCF7 [9]; TDE = time-dependent effect) was “tde”.

For CC(=O)OC1=C(c2cccc3ccccc23)Oc2cc3ccccc3cc2-n2cccc21, the Activity (Tubulin (Homo sapiens)) was “Active”.

For CS(=O)(=O)/C(C#N)=C/c1c(-c2ccccc2)[nH]c2ccccc12, the EC50 (MT4) was 0.3 µM, the Activity (HL-60 [4]) was “Dose-dependent effect” and the GI50 (HL-60 [4]) was 1.32 µM. The Activity (K562 [5]) was “Dose-dependent effect”, the GI50 (K562 [5]) was over 10 µM and the Activity (MCF7 [6]) was “Dose-dependent effect”. The GI50 (MCF7 [6]) was over 10 µM, the Activity (HL-60 [7]; TDE = time-dependent effect) was “tde” and the Activity (K562 [8]) was 47.5%. The Activity (K562 [8]; TDE = time-dependent effect) was “tde”, the Activity (MCF7 [9]) was 28.4% and the Activity (MCF7 [9]; TDE = time-dependent effect) was “tde”. The Activity (HL-60 [10]) was 39.7%, the Activity (K562 [11]) was 46.8% and the Activity (MCF7 [12]) was 41.3%. For the same molecule, the Activity (Tubulin (Homo sapiens)) was “Active” and the Activity (Nucleic Acid) was “inactive”.
